From paper PMC9909812 (ACS Omega, 2023)
Where a SMILES comes first, the peptide text is derived from it. [ ]: non-standard residue; d: D form. The star is where a group is joined. X1 = O=C(O)CN1CCN(CC(=O)O)CCN(CC(=O)NCCN2C(=O)CC(*)C2=O)CCN(CC(=O)O)CC1

Tests used:
[1] = Biodistribution of ^68Ga-DOTA-RGD in MGC-803 tumor-bearing mice; type: in vivo; conditions: BALB/c nude, mouse, tumor (MGC-803 xenograft), iv, 10 MBq, total radioactivity
Method in brief: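 Female BALB/c nude mice (4–5 weeks, SPF) bearing s.c. right-shoulder xenografts of 5 × 10^6 MGC-803 cells in PBS; cells grown in DMEM/10% FBS, 37 °C, 5% CO2. Injected 10 MBq radiotracer (740 MBq/μmol), killed at 60 and 180 min. Blocking by co-injection of excess unlabelled thiol peptide (50 mg/kg), 180 min. Ten tissues weighed and gamma-counted, expressed as %ID/g; n = 3.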

inflamed tissue = experiment: Biodistribution of ^68Ga-DOTA-BSA in the turpentine oil inflammation model; type: in vivo, mice; conditions: 5–10 MBq, mean ± SD, n = 3
Method in brief: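 Inflammation induced by s.c. injection of 30 μL turpentine oil into the right thigh of female mice (4–5 weeks old). Radiolabelled albumin tracer (5–10 MBq; 130 MBq/μmol) injected. Mice killed under anaesthesia at 30 and 60 min post-injection. Inflamed tissue and organs collected, weighed, gamma-counted, and expressed as %ID/g. n = 3, mean ± SD.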

Compound | tissue uptake at 1 h [1] [%ID/g] | tissue uptake at 3 h [1] [%ID/g] | uptake in inflammatory tissues (inflamed tissue; 0.5 h after injection) [% ID/g] | uptake in inflammatory tissues (inflamed tissue; 1 h after injection) [% ID/g]
N=C(N)NCCC[C@@H]1NC(=O)[C@H](CSC2CC(=O)N(CCNC(=O)CN3CCN(CC(=O)O)CCN(CC(=O)O)CCN(CC(=O)O)CC3)C2=O)NC(=O)[C@H](CCCCN)NC(=O)[C@@H](Cc2ccc(O)cc2)NC(=O)[C@H](CC(=O)O)NC(=O)CNC1=O (stereo partly shown) [^68Ga-DOTA-RGD, metal not drawn] (cyclo(RGD[dY]KC(X1))) | 4.31 ± 0.93 | 8.3 ± 0.92 | – | –
^68Ga-DOTA-BSA: ^68Ga-labeled DOTA-Mal conjugated to DTT-treated bovine serum albumin (HS-BSA) | – | – | 4.32 ± 1.10 | 6.50 ± 0.40
